Rows were chosen to be rich in hits. Some 2.4% of all compounds tested hit in one or more screens of this group.
S1P4 agonist = agonists of human S1P4 receptor; activation, % at 4.98 µM; O95977; AID 1509; S1P4-expressing cell line, agonist reporter assay; 220,000 compounds, 0.35% hits; in the data active = activation above about 11%;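 also: 0% = DMSO vehicle and 100% = reference agonist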
NPY-Y2 PAM-ag = potentiators or agonists of human neuropeptide Y receptor Y2. P49146. cells expressing NPY-Y2, potentiator/agonist read-out. activation, % at 3.6 µM. 220,000 compounds, 0.45% hits. AID 1359; in the data active = activation above about 27%;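 also: cells stimulated with NPY near EC25 plus isoproterenol at EC100; 0% = vehicle plus submaximal agonist and 100% = vehicle plus saturating agonist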
Target sequence (P49146 whole entry, looked up): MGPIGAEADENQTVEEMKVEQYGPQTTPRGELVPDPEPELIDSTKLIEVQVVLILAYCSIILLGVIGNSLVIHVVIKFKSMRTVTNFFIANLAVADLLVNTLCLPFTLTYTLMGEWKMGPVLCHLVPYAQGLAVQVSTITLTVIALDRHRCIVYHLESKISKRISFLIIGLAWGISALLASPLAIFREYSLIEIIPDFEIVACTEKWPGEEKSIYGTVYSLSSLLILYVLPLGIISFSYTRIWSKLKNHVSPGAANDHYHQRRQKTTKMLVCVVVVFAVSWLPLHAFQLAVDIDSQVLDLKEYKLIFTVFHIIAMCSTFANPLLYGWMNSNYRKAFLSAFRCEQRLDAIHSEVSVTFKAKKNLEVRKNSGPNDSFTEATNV
NPY Y2 blocker = blocks the human neuropeptide Y Y2 receptor | 140,000 compounds, 0.99% hits | inhibition, % at 2.7 µM | NPY-Y2 expressing cells, antagonist mode | AID 793; in the data active = inhibition above about 17%;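 also: 0% = vehicle with agonist challenge and 100% = reference antagonist with challenge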
NPY Y1 blocker = NPY-Y1 (human) receptor antagonism; inhibition, % at 3.6 µM; HEK293-CNG Y1 cells, membrane potential fluorescence; NPY at EC95, then isoproterenol; AID 1040; 200,000 compounds, 1% hits; P25929;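 active = inhibition above the campaign mean inhibition of all tested compounds plus 3 SD, cut at about 20% in these data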;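 also: 0% = DMSO wells given NPY plus isoproterenol and 100% = isoproterenol alone without NPY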
Target sequence (P25929 whole entry, looked up): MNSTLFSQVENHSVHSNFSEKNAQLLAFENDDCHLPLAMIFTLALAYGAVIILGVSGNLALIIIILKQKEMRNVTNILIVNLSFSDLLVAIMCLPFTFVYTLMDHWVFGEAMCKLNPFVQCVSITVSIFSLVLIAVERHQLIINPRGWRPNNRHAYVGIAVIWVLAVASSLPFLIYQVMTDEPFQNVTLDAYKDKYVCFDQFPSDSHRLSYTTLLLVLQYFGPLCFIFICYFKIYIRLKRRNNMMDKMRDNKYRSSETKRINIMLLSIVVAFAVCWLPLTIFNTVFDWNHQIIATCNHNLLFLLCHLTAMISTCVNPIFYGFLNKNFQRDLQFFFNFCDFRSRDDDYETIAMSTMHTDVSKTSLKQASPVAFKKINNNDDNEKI
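Material: HEK293 cells co-expressing NPY Y1 receptor and cyclic-nucleotide gated channel. Timing: compound incubation 1 h at room temperature, readout 45 min post-stimulation. Signal: fluorescence, membrane potential probe.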
S1P4 antagonist = blocks the human S1P4 receptor. S1P4-expressing cells, antagonist mode, reporter read-out. inhibition, % at 4.98 µM. 220,000 compounds, 0.26% hits; in the data active = inhibition above about 29%;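 also: 0% = wells stimulated with agonist and 100% = vehicle wells without agonist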
NPY-Y1 PAM-ag = human NPY-Y1 potentiation or agonism, primary screen; P25929; 220,000 compounds, 0.37% hits; NPY-Y1 expressing cells, potentiator/agonist activation; activation, % at 3.6 µM; in the data active = activation above about 33%, passing the limit was not always enough;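 also: cells stimulated with NPY at EC10 then isoproterenol at EC100; 0% = low agonist plus stimulus and 100% = saturating agonist plus stimulus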
NPY-Y1 pot conf = confirmation of human NPY-Y1 receptor potentiators or agonists; 280 compounds, 20% hits; cell-based NPY-Y1 potentiator/agonist assay; activation, % at 3.6 µM; shares compounds with NPY-Y1 PAM-ag; in the data active = activation above about 45%;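 also: cells challenged with NPY at its EC10 plus isoproterenol stimulus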
NPY-Y2 counter = potentiates or activates NPY-Y2, counter-screen for NPY-Y1 hits; 280 compounds, 20% hits; shares compounds with NPY-Y1 PAM-ag; activation, % at 3.6 µM; HEK293-CNG cells, membrane-potential fluorescence (FLIPR), 1536-well; in the data active = activation above about 33%
NPY-Y1 agonist = activates human NPY-Y1, counter-screen for NPY-Y1 potentiators; shares compounds with NPY-Y1 PAM-ag; HEK293 Y1-CNGC, membrane potential fluorescence, agonist mode; activation, % at 3.6 µM; 280 compounds, 50% hits;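 active = percent activation above the mean of DMSO-only control wells plus 3 SD of those wells, cut at about 18% in these data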;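 also: cells challenged with isoproterenol plus Ro 20-1724 with no NPY in test wells; Y1 agonism lowers isoproterenol-driven cAMP and reduces probe fluorescence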
NPY-Y2 ag = human NPY-Y2 agonism as NPY-Y1 counter-screen | shares compounds with NPY-Y1 PAM-ag | activation, % at 3.6 µM | 280 compounds, 67% hits | AID 1698 | HEK293 Y2-CNGC, membrane potential fluorescence, agonist mode;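 active = activation above the solvent-only control wells' mean plus 3 SD, cut at about 11% in these data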;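 also: 0% = DMSO with isoproterenol and 100% = 40 nM NPY maximal response; agonism lowers cAMP so well fluorescence drops in active wells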
CNGC counter = counter-screen for NPY-Y1 potentiators or agonists: CNG channel inhibitors | shares compounds with NPY-Y1 PAM-ag | HEK293-CNG parental, isoproterenol cAMP, membrane potential fluorescence | inhibition, % at 3.6 µM | 280 compounds, 42% hits;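 active = inhibition above the mean of stimulated solvent-only control wells plus 3 SD, cut at about 22% in these data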;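 also: 0% = isoproterenol-stimulated DMSO wells and 100% = unstimulated DMSO wells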
* marks the source's active call; other numbers are inactive results; . = no result shown.

SMILES | S1P4 agonist | NPY-Y2 PAM-ag | NPY Y2 blocker | NPY Y1 blocker | S1P4 antagonist | NPY-Y1 PAM-ag | NPY-Y1 pot conf | NPY-Y2 counter | NPY-Y1 agonist | NPY-Y2 ag | CNGC counter
Cc1ccccc1-n1nc(C(=O)c2cccs2)cc(-c2nc3ccccc3[nH]2)c1=N | 1 | 26 | -2 | -6 | -5 | 48* | 73* | 65* | 62* | 66* | 62*
O=C(Nc1ccc([N+](=O)[O-])cc1)C(=O)Nc1cccc(C(=O)O)c1 | 1 | 35 | . | . | -8 | 52* | 36 | 19 | 24* | 8 | 35*
COc1cc(OC)cc(C(=O)Nc2ccc(NC(=O)c3ccco3)c(Cl)c2)c1 | 1 | -21 | . | 6 | -14 | 67* | -16 | -10 | -10 | 9 | -5
CCOc1ccc(C(=O)Nc2ccc(N3CCN(C)CC3)cc2)cc1Br | -1 | 26 | 1 | 0 | -21 | 37* | 28 | 19 | 23* | 22* | 26*
CC(=O)c1ccc(OCC(C)C)c(Cc2c(O)nc(N)[nH]c2=O)c1 | -1 | 10 | 2 | 8 | 5 | 17 | . | . | . | . | .
COc1cc2c(cc1NC(=O)c1ccccc1F)CCCC2 | -2 | -12 | 10 | 11 | -26 | -49 | . | . | . | . | .
Cc1cccc(Nc2nc(N)c([N+](=O)[O-])c(NCc3ccccc3)n2)c1 | 0 | 34 | . | . | -4 | 50* | 48* | 32 | 33* | 31* | 45*
CC1(C)SC(=S)N(NC(=O)Nc2ccccc2)C1N(O)C(=O)Nc1cccc2ccccc12 (configuration not stated) | 2 | 4 | -4 | -7 | 0 | 6 | . | . | . | . | .
O=C(Cc1ccc(Cl)cc1)Nc1ncc([N+](=O)[O-])s1 | 3 | 11 | . | -3 | -5 | 36* | 8 | 14 | 14 | 11* | 6
Cc1cccc(N2CCN(C(=O)COc3cccc4c3OC(C)(C)C4)CC2)c1C | 0 | 6 | 5 | 1 | -6 | -9 | . | . | . | . | .
CCCCOc1ccc2c(c1)C(=O)c1cc(O)ccc1-2 | 3 | 23 | . | -4 | -3 | 38* | 49* | 41* | 40* | 39* | 33*
Clc1ccc(-[n+]2c(-c3cccc(Br)c3)[nH]c3nc4ccccc4nc32)cc1 | 1 | 7 | . | . | -14 | 51* | 50* | 47* | 5 | 36* | 6
Cc1nn(-c2ccccc2)c(C)c1N | 0 | -4 | . | -1 | 4 | 18 | . | . | . | . | .
Cc1cccc(N2C(=S)NC3c4cc(Cl)ccc4OC2(C)C3C(=O)N(C)C)c1 (configuration not stated) | 2 | 14 | . | -4 | -7 | 42* | 59* | 32 | 44* | 33* | 47*
Cc1cc(OCC(O)CN)ccc1Cl (configuration not stated) | -3 | 20 | . | 2 | 2 | 51* | 12 | 9 | 8 | 18* | 5
COC(=O)c1cc(-c2ccc(OC)cc2)on1 | 1 | -18 | . | 13 | 12 | -56 | . | . | . | . | .
O=C(Nc1ccc(S(=O)(=O)Nc2ccc(F)cc2)cc1)c1ccc(CN2CCOCC2)cc1 | 4 | 14 | . | 4 | -3 | -6 | . | . | . | . | .
N#CN=C(N)c1ccccc1 | -1 | 8 | 1 | -3 | 1 | 5 | . | . | . | . | .
CCn1c(SCC(=O)OC)nnc1-c1ccc(C)cc1 | 1 | 1 | . | . | -23 | 9 | . | . | . | . | .
CCN(CC)S(=O)(=O)c1ccc(NC(=O)c2cccs2)cc1 | -1 | -17 | . | 1 | -2 | 86* | -6 | -2 | -8 | 3 | 6
COc1cc2c(cc1NC(=O)C(C)OC(=O)C1CC(=O)N(Cc3ccco3)C1)oc1ccccc12 (configuration not stated) | -2 | 6 | -3 | -10 | 0 | 124* | 6 | 8 | 12 | 16* | 15
O=C(Nc1cccc2c1CCCC2)c1ccc(Cl)c([N+](=O)[O-])c1 | 0 | 13 | 4 | 4 | -11 | 13 | . | . | . | . | .
Cc1ccc(N2C(=S)NC3c4cc(Cl)ccc4OC2(C)C3C(=O)N(C)C)cc1 (configuration not stated) | 2 | 26 | . | -6 | -9 | 35* | 74* | 44* | 51* | 47* | 51*
O=C(NCc1ccccc1)C(c1ccccc1)N(Cc1ccc2c(c1)OCO2)C(=O)Cc1cccs1 (configuration not stated) | -1 | 3 | 6 | 6 | 0 | 6 | . | . | . | . | .
O=[N+]([O-])c1ccc(N2CCN(S(=O)(=O)c3ccc(Cl)cc3)CC2)cc1NCC1CCCO1 (configuration not stated) | -1 | -7 | 1 | -8 | 8 | 9 | . | . | . | . | .
SMILES | S1P4 agonist | NPY-Y2 PAM-ag | NPY Y2 blocker | NPY Y1 blocker | S1P4 antagonist | NPY-Y1 PAM-ag | NPY-Y1 pot conf | NPY-Y2 counter | NPY-Y1 agonist | NPY-Y2 ag | CNGC counter
CCOC(=O)C(C)Sc1ncc(OC)c(Sc2ccc(Cl)cc2)n1 (configuration not stated) | 1 | -22 | 17 | 8 | -2 | -11 | . | . | . | . | .
CCCn1nc([N+](=O)[O-])c(C(C#N)c2nc3ccccc3s2)c(Cl)c1=O (configuration not stated) | -1 | 27 | 4 | -7 | 17 | 59* | 20 | 21 | 17 | 32* | 17
COCCN=c1scc(-c2cccs2)n1/N=C/c1ccc(O)c(O)c1O | 13* | 32 | 0 | -3 | -16 | 54* | 32 | 20 | 29* | 9 | 20
CC(=O)Nc1ccc(Nc2ccc3c4c(cc(=O)n3C)-c3ccccc3C(=O)c24)cc1 | 1 | 6 | . | -1 | -9 | 7 | . | . | . | . | .
CCCCC(=O)Nc1ccc(C(=O)Nc2ccc(S(=O)(=O)Nc3ccc(C)cc3)cc2)cc1 | 1 | 22 | -5 | -11 | 12 | 60* | 20 | 16 | 10 | 16* | 15
CCc1nnc2sc(-c3ccc(NC(=O)c4ccc5c(c4)OCCO5)cc3)nn12 | 1 | -15 | 0 | 14 | 4 | -51 | . | . | . | . | .
O=C(NCc1ccccc1Cl)c1ccc(Br)o1 | 0 | -3 | . | -2 | -12 | -3 | . | . | . | . | .
COc1ccc(Oc2c(Cl)cnn(-c3ccc(Cl)c(Cl)c3)c2=O)cc1 | 4 | 20 | -1 | -5 | 3 | 82* | 78* | 49* | 61* | 43* | 65*

High-throughput results: PubChem, The Scripps Research Institute Molecular Screening Center
